Data on three molecules can be found in ChEMBL document CHEMBL4130541, “Nicrophorusamides A and B, Antibacterial Chlorinated Cyclic Peptides from a Gut Bacterium of the Carrion Beetle Nicrophorus concolor” (2017).

The subject of test [1] is HCT-116. As to the kind of experiment: Cytotoxicity against human HCT116 cells. Type of test: functional, cell-based.
Test [2] concerns K562. As to the kind of experiment: Cytotoxicity against human K562 cells. The format is functional, cell-based.
The subject of test [3] is SK-HEP1. As to the kind of experiment: Cytotoxicity against human SKHEP1 cells. Type of test: functional, cell-based.
Test [4] has as its system Trichophyton mentagrophytes. Kind of test: Antifungal activity against Trichophyton mentagrophytes IFM 40996. Type of test: functional, organism-based.
The test system of test [5] is Aspergillus fumigatus. Kind of test: Antifungal activity against Aspergillus fumigatus HIC 6094. The format is functional, organism-based.
Test [6] relates to Escherichia coli. As to the kind of experiment: Antibacterial activity against Escherichia coli ATCC 25922 after 24 hrs by two fold serial dilution method. Type of test: functional. In a few lines:
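Overnight culture grown in Mueller Hinton broth at 37 °C, centrifuged and washed twice in sterile water. Compound dissolved in DMSO, serially 2-fold diluted in MHB from 128 to 0.03 μg/mL, with DMSO held at 1% final. Inoculum 5 × 10^5 cfu/mL final. Incubated 24 h at 37 °C. MIC taken as the lowest concentration inhibiting growth.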

Test [7] has as its system Enterococcus faecium. As to the kind of experiment: Antibacterial activity against Enterococcus faecium ATCC 19434 after 24 hrs by two fold serial dilution method. The format is functional. Conditions: ATCC 19434, 24 h. In a few lines: (§1)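 Bacteria grown overnight in Mueller Hinton broth at 37 °C, centrifuged and washed twice with sterile water. Compounds dissolved in DMSO, then 2-fold serial dilutions 128 to 0.03 μg/mL in broth, final DMSO 1%. Inoculum ~10^7 cfu/mL added to reach final 5 × 10^5 cfu/mL. Incubated 24 h at 37 °C. MIC = lowest concentration inhibiting growth.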

For test [8], the system named is Trichophyton rubrum. As to the kind of experiment: Antifungal activity against Trichophyton rubrum NBRC 9185. The format is functional, organism-based.
Test [9] has as its system Staphylococcus aureus. Kind of test: Antibacterial activity against Staphylococcus aureus ATCC 25923 after 24 hrs by two fold serial dilution method. The format is functional. The note with it: ATCC 25923, 24 h. In a few lines:
as §1

In test [10] the test system is MDA-MB-231. Kind of test: Cytotoxicity against human MDA-MB-231 cells. The format is functional, cell-based.
The subject of test [11] is Enterococcus faecalis. As to the kind of experiment: Antibacterial activity against Enterococcus faecalis ATCC 19433 after 24 hrs by two fold serial dilution method. The format is functional. Conditions: ATCC 19433, 24 h. In a few lines: as §1
The subject of test [12] is SNU-638. As to the kind of experiment: Cytotoxicity against human SNU638 cells. Type of test: functional, cell-based.
In test [13] the test system is Salmonella typhimurium. Kind of test: Antibacterial activity against Salmonella enterica ATCC 14028 after 24 hrs by two fold serial dilution method. The format is functional. The essentials: as §1
In test [14] the test system is Candida albicans. Kind of test: Antifungal activity against Candida albicans ATCC 10231. Type of test: functional, organism-based.
Test [15] relates to A549. As to the kind of experiment: Cytotoxicity against human A549 cells. The format is functional, cell-based.

Molecules are shown by their SMILES. Converted amounts (≈) assume the structure as drawn. The source made the active and inactive calls. Non-standard residues stand in square brackets, D forms with d. Residues, ends and D or L forms follow the SMILES beside them. Trp(5-Cl) = N[C@@H](Cc1c[nH]c2ccc(Cl)cc12)C(=O)O; dAsn(3R-OH) = NC(=O)[C@H](O)[C@@H](N)C(=O)O; aIle = CC[C@@H](C)[C@H](N)C(=O)O; Orn = NCCC[C@H](N)C(=O)O

What is called MIC is the smallest concentration in the dilution series that meets the test's criterion for growth inhibition. In the case of `CC[C@@H](C)[C@@H]1NC(=O)[C@@H](CC(C)C)NC(=O)[C@@H](C(C)C)NC(=O)[C@H](Cc2c[nH]c3ccc(Cl)cc23)NC(=O)[C@@H](CC(N)=O)NC(=O)[C@H](CCCN)NC1=O`, the outcome in test [1], in test [2], in test [3], in test [4], in [5] and in [8] was inactive. Further, the result in [10], in test [12], in test [14] and in test [15] was inactive. In addition, the MIC result in test [6] and in [13] (Salmonella enterica subsp. enterica serovar Typhimurium) was “inactive” throughout. For the same molecule, the results for the MIC in test [7], in test [9] and in test [11] were 128 µg/mL (≈ 165 µM), 64 µg/mL (≈ 82.6 µM) and 128 µg/mL (≈ 165 µM), respectively.

Take `CC[C@@H](C)[C@@H]1NC(=O)[C@@H](CC(C)C)NC(=O)[C@@H](C(C)C)NC(=O)[C@H](Cc2c[nH]c3ccc(Cl)cc23)NC(=O)[C@@H]([C@@H](O)C(N)=O)NC(=O)[C@H](CCCN)NC1=O` (cyclo([Orn][dAsn(3R-OH)][Trp(5-Cl)][dV][dL][aIle])): the outcome in test [1], in test [2], in test [3], in test [4], in [5] and in [8] was inactive. The result in test [10], in test [12], in test [14] and in test [15] was inactive. The MIC result in [6] was “inactive”. Further, the MIC was 16 µg/mL (≈ 20.2 µM) in test [7]; 8 µg/mL (≈ 10.1 µM) in test [9]; 16 µg/mL (≈ 20.2 µM) in test [11]; 16 µg/mL (≈ 20.2 µM) in test [13] (ATCC 14028, 24 h).

For `CC1(C)S[C@@H]2[C@H](NC(=O)[C@H](N)c3ccccc3)C(=O)N2[C@H]1C(=O)O` [AMPICILLIN], the MIC in test [6] (ATCC 25922, 24 h) turned out to be 8 µg/mL (≈ 22.9 µM); in test [7], 0.25 µg/mL (≈ 0.715 µM); in [9] it was 0.13 µg/mL (≈ 0.372 µM); in [11], 0.5 µg/mL (≈ 1.43 µM); in test [13] (ATCC 14028, 24 h), 0.13 µg/mL (≈ 0.372 µM).
